Data as given in ChEMBL document CHEMBL1921756, “Tyrphostin-like compounds with ubiquitin modulatory activity as possible therapeutic agents for multiple myeloma” (Bioorg Med Chem, 2011).

Key:
U-266 = test: Antitumor activity against human U266 cells after 24 to 72 hrs by MTT assay; type: functional, cell-based
How it was run: (§1)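 Myeloma lines grown in RPMI 1640 with 10% heat-inactivated FBS and 2 mM glutamine. 20,000 cells/well were exposed to a dilution range of compound in RPMI1640/10% FBS (final DMSO ≤0.1%), with vehicle-only controls, at 37 °C for 24–72 h (typically 72 h). MTT was added for 2 h at 37 °C, then lysis buffer (20% SDS, 50% DMF, pH 4.7) for 6 h.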

[1] = Antitumor activity against human MM1 cells after 24 to 72 hrs by MTT assay; type: functional, cell-based; how it was run: as §1
[2] = Antitumor activity against human OCI-My4 cells after 24 to 72 hrs by MTT assay; type: functional, cell-based; how it was run: as §1
U373 MG = test: Ratio of AG490 IC50 to compound IC50 for human U373MG cells; type: functional, U-373MG ATCC
[3] = Antitumor activity against human U87MG cells after 24 to 72 hrs by MTT assay; type: functional, cell-based, U-87MG ATCC; conditions: U-87 MG
How it was run: (§2)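 Tumor cells were plated at 20,000/well and given serially diluted compound in RPMI1640 with 10% FBS (final DMSO ≤0.1%) or vehicle alone, then incubated 24–72 h at 37 °C.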

U-87 MG = test: Ratio of AG490 IC50 to compound IC50 for human U87MG cells; type: functional, U-87MG ATCC
[4] = Antitumor activity against human U373MG cells after 24 to 72 hrs by MTT assay; type: functional, cell-based, U-373MG ATCC; conditions: U373 MG; how it was run: as §2

N#C/C(=C\c1ccc([N+](=O)[O-])cc1)C(=O)NCc1ccccc1
IC50 (U-266): 9000 nM | IC50 [1]: 7500 nM | IC50 [2]: 12000 nM

CCC[C@H](NC(=O)/C(C#N)=C/c1cccc(Br)n1)c1ccccc1
IC50 (U-266): 1300 nM | IC50 [1]: 1000 nM | IC50 [2]: 1500 nM

C[C@H](NC(=O)/C(C#N)=C/c1cccc(Br)n1)c1ccc(Br)cc1
IC50 (U-266): 1800 nM | IC50 [1]: 1500 nM | IC50 [2]: 2000 nM

COc1ccc([C@H](C)NC(=O)/C(C#N)=C/c2cccc(Br)n2)cc1
IC50 (U-266): 1400 nM | IC50 [1]: 1200 nM | IC50 [2]: 1800 nM

N#C/C(=C\c1cccc(Br)n1)C(=O)N[C@@H]1CCc2ccccc21
IC50 (U-266): 2500 nM | IC50 [1]: 2000 nM

N#C/C(=C\c1cccc(Br)n1)C(=O)N[C@@H]1CCCc2ccccc21
IC50 (U-266): 1900 nM | IC50 [1]: 1500 nM

C[C@H](NC(=O)/C(C#N)=C/c1cccc(Br)n1)c1ccc(Cl)cc1
IC50 (U-266): 2000 nM | IC50 [1]: 1600 nM | IC50 [2]: 2300 nM

N#C/C(=C\c1cccc(Br)n1)C(=O)N[C@@H](CO)c1ccccc1
IC50 (U-266): 3500 nM | IC50 [1]: 2800 nM | IC50 [2]: 3900 nM

CC[C@H](NC(=O)/C(C#N)=C/c1cccc(Br)n1)c1ccccc1
IC50 (U-266): 1400 nM | IC50 [1]: 1100 nM | IC50 [2]: 1700 nM

COc1cccc([C@H](C)NC(=O)/C(C#N)=C/c2cccc(Br)n2)c1
IC50 (U-266): 2800 nM | IC50 [1]: 2400 nM | IC50 [2]: 3100 nM

N#C/C(=C\c1cccc(Br)n1)C(=O)N[C@H](c1ccccc1)C(F)(F)F
IC50 (U-266): 11100 nM | IC50 [1]: 9600 nM

C[C@H](NC(=O)/C(C#N)=C/c1cccc(Br)n1)c1cccc(C(F)(F)F)c1
IC50 (U-266): 1600 nM | IC50 [1]: 1300 nM | IC50 [2]: 1800 nM

C[C@H](NC(=O)/C(C#N)=C/c1cccc(Br)n1)c1ccc(F)cc1
IC50 (U-266): 1400 nM | IC50 [1]: 1200 nM

C[C@H](NC(=O)/C(C#N)=C/c1cccc(Br)n1)c1cc(C(F)(F)F)cc(C(F)(F)F)c1
IC50 (U-266): 1500 nM | IC50 [1]: 1300 nM

COC(=O)C[C@H](NC(=O)/C(C#N)=C/c1cccc(Br)n1)c1ccccc1
IC50 (U-266): 3300 nM | IC50 [1]: 3100 nM

C[C@H](NC(=O)/C(C#N)=C/c1cccc(Br)n1)c1ccccc1F
IC50 (U-266): 2000 nM | IC50 [1]: 1800 nM | IC50 [2]: 2400 nM

N#C/C(=C\c1ccc(Cl)c([N+](=O)[O-])c1)C(=O)NC(c1ccccc1)C1CC1 (stereo not given)
IC50 (U-266): 2800 nM | IC50 [1]: 2500 nM | IC50 [2]: 2900 nM

N#C/C(=C\c1ccc(N2CCCCC2)cc1)C(=O)NC(c1ccccc1)C1CC1 (stereo not given)
IC50 (U-266): > 10000 nM | IC50 [1]: > 10000 nM

N#C/C(=C\c1cccc(Br)n1)C(=O)N[C@H](c1ccccc1)C1CC1
IC50 [1]: 1400 nM

CCCCCCc1ccc(/C=C(\C#N)C(=O)NC(c2ccccc2)C2CC2)cc1 (stereo not given)
IC50 [1]: > 10000 nM

C[C@H](NC(=O)/C(C#N)=C/c1cccc(Br)n1)c1ccc(N)cc1
IC50 [1]: > 10000 nM

N#C/C(=C\c1cccc(Br)n1)C(=O)NCc1cccc(N)c1
IC50 [1]: > 10000 nM

CCC[C@H](NC(=O)/C(C#N)=C/c1ccc([N+](=O)[O-])cc1)c1ccccc1
IC50 (U-266): 3600 nM | IC50 [1]: 2940 nM

CCC[C@H](NC(=O)/C(C#N)=C/c1ccc([N+](=O)[O-])cc1[N+](=O)[O-])c1ccccc1
IC50 [1]: > 10000 nM

CCC[C@H](NC(=O)/C(C#N)=C/c1ccccc1)c1ccccc1
IC50 (U-266): 7200 nM | IC50 [1]: 6250 nM

CCC[C@H](NC(=O)/C(C#N)=C/c1cccc([N+](=O)[O-])c1)c1ccccc1
IC50 (U-266): 2100 nM | IC50 [1]: 1730 nM | IC50 [2]: 2200 nM

CCC[C@H](NC(=O)/C(C#N)=C/c1ccc(Cl)c([N+](=O)[O-])c1)c1ccccc1
IC50 (U-266): 1800 nM | IC50 [1]: 1580 nM | IC50 [2]: 1900 nM

CCC[C@H](NC(=O)/C(C#N)=C/c1c(Cl)cccc1[N+](=O)[O-])c1ccccc1
IC50 [1]: > 10000 nM

CCC[C@H](NC(=O)/C(C#N)=C/c1ccc(O)cc1)c1ccccc1
IC50 [1]: > 10000 nM

CCC[C@H](NC(=O)/C(C#N)=C/c1ccc(O)c([N+](=O)[O-])c1)c1ccccc1
IC50 (U-266): 9300 nM | IC50 [1]: 8200 nM | IC50 [2]: 9700 nM

CCC[C@H](NC(=O)/C(C#N)=C/c1ccc(O)c(Br)c1)c1ccccc1
IC50 [1]: > 10000 nM

CC(=O)OC[C@H](NC(=O)/C(C#N)=C/c1cccc(Br)n1)c1ccccc1
IC50 (U-266): 2800 nM | IC50 [1]: 2600 nM | IC50 [2]: 2900 nM

C[C@H](NC(=O)/C(C#N)=C/c1ccc([N+](=O)[O-])c([N+](=O)[O-])c1)c1ccccc1
IC50 [1]: > 10000 nM

N#C/C(=C\c1cccc(Br)n1)C(=O)NC(c1ccccc1)c1ccccc1
IC50 (U-266): 5800 nM | IC50 [1]: 5000 nM | IC50 [2]: 6200 nM

N#C/C(=C\c1cccc(Br)n1)C(=O)N[C@@H](Cc1ccccc1)c1ccccc1
IC50 (U-266): 2700 nM | IC50 [1]: 2500 nM | IC50 [2]: 2900 nM

N#C/C(=C\c1ccc(Cl)c([N+](=O)[O-])c1)C(=O)N[C@@H](CO)c1ccccc1
IC50 [1]: > 10000 nM

C[C@H](NC(=O)/C(C#N)=C/c1ccc2c(c1)OCCN2C)c1ccccc1
IC50 [1]: > 10000 nM

C[C@H](NC(=O)/C(C#N)=C/c1ccc2c(c1)OC(F)(F)O2)c1ccccc1
IC50 [1]: > 10000 nM

N#C/C(=C\c1ccc(-c2cccc([N+](=O)[O-])c2)o1)C(=O)NC(c1ccccc1)C1CC1 (stereo not given)
IC50 [1]: > 10000 nM

CCC(NC(=O)/C(C#N)=C/c1ccc(-c2cccc([N+](=O)[O-])c2)o1)c1ccccc1 (stereo not given)
IC50 [1]: > 10000 nM

N#C/C(=C\c1ccc(-c2cccc([N+](=O)[O-])c2)o1)C(=O)NCc1ccccc1Cl
IC50 [1]: > 10000 nM

Cc1ccc(CNC(=O)/C(C#N)=C/c2ccc(-c3cccc([N+](=O)[O-])c3)o2)cc1
IC50 [1]: > 10000 nM

COc1cccc(CNC(=O)/C(C#N)=C/c2ccc(-c3cccc([N+](=O)[O-])c3)o2)c1
IC50 [1]: > 10000 nM

Cc1ccc(CNC(=O)/C(C#N)=C/c2ccc(-c3cccc([N+](=O)[O-])c3)o2)o1
IC50 [1]: > 10000 nM

N#C/C(=C\c1ccc(O)c(O)c1)C(=O)NCc1ccccc1
IC50 (U-266): > 12500 nM | IC50 [1]: > 10000 nM | IC50 [2]: > 12500 nM

N#C/C(=C\c1cccc(Br)n1)C(=O)NC(c1ccccc1)C1CC1 (racemic)
IC50 (U-266): 1300 nM | IC50 [1]: 1100 nM | IC50 [2]: 1600 nM

C[C@H](NC(=O)/C(C#N)=C/c1cccc(Br)n1)c1ccccc1 [WP 1066]
Ratio IC50 (U373 MG): 8 | IC50 [3]: 5.6 µM | Ratio IC50 (U-87 MG): 18 | IC50 (U-266): 1500 nM | IC50 [1]: 1200 nM | IC50 [2]: 1800 nM | IC50 [4]: 3.7 µM
